Series [1] relates to Leishmania donovani. The series is described as follows: Antileishmanial activity against Leishmania donovani MHOM/IN/80/Dd8 amastigotes harboring luciferase reporter gene infected in mouse J774 cells at 100 uM by Giemsa staining-based microscopic assay. The format is functional, organism-based. In a few lines: (§1)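 Infection of J774 macrophages with L. donovani Dd8 promastigotes at a 1:8 cell:parasite ratio. Compounds were diluted 2-fold in RPMI over 3.125–100 μM final and applied for 48 h. Amastigote inhibition was read by luciferase (RLU) or by Giemsa count of amastigotes per 100 macrophages. IC50 was from dose–response; n = 3 independent experiments done in replicate.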

The nature of series [2]: AUC (0 to infinity) in BALB/c mouse at 50 mg/kg, po administered via gavage by LC-MS/MS analysis. The format is ADME, organism-based. Also on record: dose 50 mg/kg, time infinity, route oral. Conditions: in vivo.
The test system of series [3] is Leishmania donovani. The series is described as follows: Induction of mitochondrial potential loss in Leishmania donovani MHOM/IN/80/Dd8 promastigotes assessed as shift in red to green fluorescence at 50 uM after 48 hrs by JC1 dye-based flow cytometry (reference value: 7.37%). The format is functional. The gist of the method: (§2)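 Exponential-phase promastigotes were incubated with 50 μM compound for 6−48 h, or 0.1% DMSO vehicle. CCCP (50 μM) served as positive control. After JC-1 staining, the red-to-green fluorescence shift was measured by flow cytometry.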

Series [4] concerns Leishmania donovani. The series is described as follows: Induction of apoptosis in Leishmania donovani MHOM/IN/80/Dd8 promastigotes assessed as early apoptotic cells at 50 uM measured after 48 hrs by Annexin V-FITC/propidium iodide staining based assay (reference value: 6.91%). The series is classed as functional.
Series [5] concerns Leishmania donovani. Briefly: Antileishmanial activity against Leishmania donovani MHOM/IN/80/Dd8 amastigotes harboring luciferase reporter gene infected in mouse J774 cells at 25 uM after 48 hrs by Steady-Glo luminescence assay relative to control. The format is functional. Conditions: MHOM/IN/80/Dd8, J774, 48 h. In a few lines:
as §1

For series [6], the system named is Leishmania donovani. The series is described as follows: Induction of apoptosis in Leishmania donovani MHOM/IN/80/Dd8 promastigotes assessed as early apoptotic cells at 50 uM measured after 12 hrs by Annexin V-FITC/propidium iodide staining based assay (reference value: 6.91%). The format is functional.
Series [7] in a line: Intrinsic clearance in rat liver microsomes at 10 ug/ml preincubated for 5 mins followed by NADPH addition measured after 60 mins by UPLC analysis. The series is classed as ADME, Microsome. Particulars: read-out: CLH. The gist of the method:
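Compound was incubated with rat liver microsomes, sampling % remaining up to 60 min. In vitro half-life and related parameters came from a plot of ln(% remaining) versus incubation time.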
For orientation: Microsomes from liver hold many membrane-bound enzymes, among them those of drug oxidation.

For series [8], the system named is Leishmania donovani. The series is described as follows: Antileishmanial activity against Leishmania donovani MHOM/IN/80/Dd8 promastigotes harboring luciferase reporter gene after 48 hrs by Steady-Glo luminescence assay relative to control. The series is classed as functional. The gist of the method:
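Luciferase-expressing L. donovani Dd8 promastigotes were grown at 24 °C in M199 with 10% heat-inactivated FBS and G418 20 μg/mL. They were treated at varied concentrations for 24 and 48 h, and inhibition was read as relative luminescence units versus untreated control. IC50 was from dose–response; screening values are mean ± SD of at least three experiments in duplicate.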
For orientation: In a reporter assay the amount or activity of a reporter protein is the signal.

Series [9] concerns Leishmania donovani. The series is described as follows: Induction of plasma membrane permeabilization in Leishmania donovani MHOM/IN/80/Dd8 promastigotes assessed as increase in fluorescence at MIC measured after 4 hrs by sytox green dye based flow cytometry relative to 0.1 % triton-X 100. The format is functional.
For series [10], the system named is Leishmania donovani. Briefly: Antileishmanial activity against Leishmania donovani MHOM/IN/80/Dd8 promastigotes harboring luciferase reporter gene after 48 hrs by MTT assay. The series is classed as functional, organism-based. Particulars: for IC50: MHOM/IN/80/Dd8, 48 h. The gist of the method:
(§3)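 Luciferase-expressing L. donovani Dd8 promastigotes were grown at 24 °C in M199 with 10% heat-inactivated FBS and G418 20 μg/mL. They were exposed to a range of concentrations for 48 h, and viability was read by MTT absorbance as percent of untreated control. IC50 was from dose–response; n = 3 independent experiments done in replicate.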

For series [11], the system named is Leishmania donovani. The series is described as follows: Antileishmanial activity against Leishmania donovani MHOM/IN/80/Dd8 amastigotes harboring luciferase reporter gene infected in mouse J774 cells assessed as stimulation of host immunity by measuring change in TNFalpha level at 50 uM after 48 hrs by ELISA. The format is functional, organism-based. The gist of the method:
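Infected J774 macrophages (24 h infection) were treated with 50 μM compound for 48 h. Culture supernatants were assayed by ELISA for TNF-α and IL-12 (Th1) and for TGF-β and IL-10 (Th2), compared with infected untreated cells.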

For series [12], the system named is Leishmania donovani. Briefly: Antileishmanial activity against Leishmania donovani MHOM/IN/80/Dd8 promastigotes infected in BALB/c mouse assessed as reduction in parasite load in liver at 200 mg/kg, ip administered once daily for 5 days measured 7 days post dose by giemsa staining-based assay relative to control. The series is classed as functional. Also on record: scale not given: the % may be the effect or the level left. The gist of the method:
(§4)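 Hamster-passaged strain was transformed to promastigotes. Stationary-phase cells (2 × 10^7 in 0.2 mL PBS) were injected into the tail vein of BALB/c mice. From day 15 post-infection, mice received compound ip in 8% DMSO in PBS for 5 consecutive days, 5 mice per group. Mice were killed day 7 post-treatment. Liver and spleen burden was read from Giemsa-stained stamp smears as LDU.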

The subject of series [13] is Leishmania donovani. Briefly: Antileishmanial activity against Leishmania donovani MHOM/IN/80/Dd8 promastigotes harboring luciferase reporter gene by MTT assay. The series is classed as functional, organism-based. Particulars: TDE = time-dependent effect. The gist of the method: as §3
The subject of series [14] is Leishmania donovani. The series is described as follows: Induction of apoptosis in Leishmania donovani MHOM/IN/80/Dd8 promastigotes assessed as late apoptotic cells at 50 uM measured after 12 hrs by Annexin V-FITC/propidium iodide staining based assay (reference value: 0.02%). The format is functional.
Series [15] has as its system Leishmania donovani. Briefly: Induction of plasma membrane permeabilization in Leishmania donovani MHOM/IN/80/Dd8 promastigotes assessed as non specific pore formation at MIC measured after 4 hrs by sytox green dye based flow cytometry. The series is classed as functional, organism-based. On the technique in general: Flow cytometry measures light scatter and fluorescence of single cells or particles in a stream.

The test system of series [16] is Leishmania donovani. The series is described as follows: Induction of reactive oxygen species generation in Leishmania donovani MHOM/IN/80/Dd8 promastigotes at 50 uM measured after 12 hrs by H2DCFDA probe-based flow cytometry (reference value: 7%). The series is classed as functional.
In series [17] the test system is Leishmania donovani. Briefly: Antileishmanial activity against Leishmania donovani MHOM/IN/80/Dd8 promastigotes harboring luciferase reporter gene at 100 uM after 48 hrs by MTT assay. The series is classed as functional, organism-based. In a few lines: as §3
Series [18] can be described thus: Cmax in BALB/c mouse at 50 mg/kg, po administered via gavage by LC-MS/MS analysis. The series is classed as ADME, organism-based. Also on record: dose 50 mg/kg, route oral. Particulars: in vivo.
Series [19] concerns Leishmania donovani. The series is described as follows: Antileishmanial activity against Leishmania donovani MHOM/IN/80/Dd8 promastigotes infected in ip dosed BALB/c mouse assessed as reduction in parasite load in spleen administered once daily for 5 days measured 7 days post dose by giemsa staining-based assay. The format is functional, organism-based. In a few lines:
as §4

Series [20] deals with Leishmania donovani. Briefly: Induction of nitric oxide generation in Leishmania donovani MHOM/IN/80/Dd8 promastigotes assessed as increase in fluorescence at 50 uM measured after 6 hrs by DAF-2DA dye-based flow cytometry relative to control. The series is classed as functional. The gist of the method: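 Log-phase promastigotes exposed to 50 μM for 6–18 h, vehicle control 0.1% DMSO, then labelled with 40 μM DAF-2DA. Fluorescence (GMFC) read by flow cytometry and expressed as fold change over vehicle. At least 3 independent experiments in duplicate.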

The test system of series [21] is Leishmania donovani. The series is described as follows: Antileishmanial activity against Leishmania donovani MHOM/IN/80/Dd8 promastigotes infected in BALB/c mouse assessed as reduction in parasite load in spleen at 50 mg/kg, ip administered once daily for 5 days measured 7 days post dose by giemsa staining-based assay relative to control. The format is functional. Also on record: scale not given: the % may be the effect or the level left. In a few lines:
as §4

The test system of series [22] is Leishmania donovani. Briefly: Induction of mitochondrial potential loss in Leishmania donovani MHOM/IN/80/Dd8 promastigotes assessed as shift in red to green fluorescence at 50 uM after 12 hrs by JC1 dye-based flow cytometry (reference value: 7.37%). The format is functional. In a few lines: as §2

The source made the active and inactive calls. The calls are words filed in the database; no cut-off is given here. A value given as a limit tells only on which side of the number the result lay.

For orientation: inhibition means the percentage by which the read-out fell short of the control. In general, AUC(0-inf) refers to the area under the concentration-time curve extrapolated to infinity. The term IC50 denotes the point on the concentration scale where inhibition reaches its midpoint. By Cmax is commonly meant the maximum level reached in the sampled fluid or tissue. With `Cc1cc(-c2ccc(OCCn3c([N+](=O)[O-])cnc3C)cc2)nc2ccccc12`, the inhibition entry with Leishmania donovani [1] and with Leishmania donovani [17] was “Active” throughout. The area under the curve AUC(0-inf) in series [2] is 18200 ng·h/mL. For the same molecule, the Activity with Leishmania donovani [3] is 68.76%; with Leishmania donovani [4], 18.07%; in the series with Leishmania donovani [6], 12.89%; in the series with Leishmania donovani [9] it was 3.63%; in the series with Leishmania donovani [12] it was 82.7%; with Leishmania donovani [14], 1.43%. The Activity with Leishmania donovani [16] was 31.61%; with Leishmania donovani [19], “Dose-dependent effect”; in the series with Leishmania donovani [21], more than 80.3%; in the series with Leishmania donovani [22] it was 33.15%. The molecule further gave an inhibition at 25 µM with Leishmania donovani [5] of 83.2%. Besides, the microsomal CLint at 10 ug/ml in series [7] was found to be 9.3 µL/min/mg. Besides, the Imax with Leishmania donovani [8] is more than 93%. Also, the inhibition entry in the series with Leishmania donovani [10] was “Dose-dependent effect”; in the series on Leishmania donovani [13], “Tde”. Besides, the IC50 in the series on Leishmania donovani [10] came out at 5.3 µM. The result in the series with Leishmania donovani [11] and with Leishmania donovani [15] was inactive. In series [18], this molecule came in with a Cmax of 6860 ng/mL. Also, the “fold change (FC)” value with Leishmania donovani [20] came to 1.75.

On to `Cc1cc(-c2cccc(OCCn3c([N+](=O)[O-])cnc3C)c2)nc2ccccc12`, for which the inhibition result in the series with Leishmania donovani [1] and in the series with Leishmania donovani [17] was “Active” in each case. Besides, testing at 25 µM in the series with Leishmania donovani [5] gave an inhibition of 75.2%. Besides, the microsomal CLint at 10 ug/ml in series [7] stood at 10.7 µL/min/mg. In the series on Leishmania donovani [8], this molecule had an Imax of more than 93%. The inhibition result in the series on Leishmania donovani [10] was “Dose-dependent effect”; in the series with Leishmania donovani [13] it was “Tde”. Further, the IC50 in the series on Leishmania donovani [10] was determined as 9.4 µM. For the same molecule, the Activity with Leishmania donovani [12] was 55.5%; with Leishmania donovani [19], “Dose-dependent effect”; in the series on Leishmania donovani [21], more than 50%.

The values above are taken from ChEMBL document CHEMBL4396890, “Synthesis, Biological Evaluation, Structure-Activity Relationship, and Mechanism of Action Studies of Quinoline-Metronidazole Derivatives Against Experimental Visceral Leishmaniasis” (J Med Chem, 2019).
